Source: ChEMBL document CHEMBL1154123, “Targeted isolation and structure elucidation of stilbene glycosides from the bark of Lysidice brevicalyx Wei guided by biological and chemical screening” (J Nat Prod, 2008)

What was measured:
[1] = Antioxidant activity against ferrous ion-induced lipid peroxidation in liver microsomes assessed as inhibition rate at 10 uM by TBA method in presence of cysteine; assay type: functional; design: scale not given: the % may be the effect or the level left; details: Microsome
Method in brief: (§1)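 Liver microsomal protein (1.0 mg in 1 mL 0.1 M PBS, pH 7.4) incubated with […] cysteine and test sample at 37 °C for 15 min; peroxidation initiated with 0.05 mM FeSO4. Stopped with 20% trichloroacetic acid, centrifuged, supernatant heated with 0.67% TBA 10 min at 100 °C. MDA read at 532 nm; inhibition rate calculated against Fe2+-cysteine and solvent-only controls. Vitamin E positive control.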

[2] = Antioxidant activity against ferrous ion-induced lipid peroxidation in liver microsomes assessed as inhibition rate at 100 uM by TBA method in presence of cysteine; assay type: functional; design: scale not given: the % may be the effect or the level left; details: Microsome; method in brief: as §1

| SMILES | Activity [1] [%] | Activity [2] [%] |
| --- | --- | --- |
| Oc1ccc(/C=C/c2cc(O)cc(O[C@@H]3O[C@H](CO[C@@H]4OC[C@@H](O)[C@H](O)[C@H]4O)[C@@H](O)[C@H](O)[C@H]3O)c2)cc1 | 4 | 21 |
| C[C@@H]1O[C@@H](OC[C@H]2O[C@@H](Oc3cc(O)cc(/C=C/c4ccc(O)cc4)c3)[C@H](O)[C@@H](O)[C@@H]2O)[C@H](O)[C@H](O)[C@H]1O | 11 | 31 |
| C[C@@H]1O[C@@H](O[C@H]2[C@H](Oc3cc(O)cc(/C=C/c4ccc(O)cc4)c3)O[C@H](CO)[C@@H](O)[C@@H]2O)[C@H](O)[C@H](O)[C@H]1O | 9 | 39 |
| C[C@@H]1O[C@@H](OC[C@H]2O[C@@H](Oc3cc(O)cc(/C=C\c4ccc(O)cc4)c3)[C@H](O[C@@H]3O[C@@H](C)[C@H](O)[C@@H](O)[C@H]3O)[C@@H](O)[C@@H]2O)[C@H](O)[C@H](O)[C@H]1O | 8 | 25 |
| C[C@@H]1O[C@@H](OC[C@H]2O[C@@H](Oc3cc(O)cc(/C=C/c4ccc(O)cc4)c3)[C@H](O[C@@H]3O[C@@H](C)[C@H](O)[C@@H](O)[C@H]3O)[C@@H](O)[C@@H]2O)[C@H](O)[C@H](O)[C@H]1O | 5 | 39 |
| C[C@@H]1O[C@@H](O[C@H]2[C@H](Oc3cc(O)cc(/C=C\c4ccc(O)cc4)c3)O[C@H](CO)[C@@H](O)[C@@H]2O)[C@H](O)[C@H](O)[C@H]1O | 11 | 10 |
| C[C@@H]1O[C@@H](O[C@H]2[C@H](Oc3cc(O)cc(/C=C/c4ccc(O)cc4)c3)OC[C@@H](O)[C@@H]2O)[C@H](O)[C@H](O)[C@H]1O | 6 | 67 |
| COc1ccc(CCN(C)CCCC(C#N)(c2ccc(OC)c(OC)c2)C(C)C)cc1OC (configuration not stated) | 33 | 81 |
| C[C@@H]1O[C@@H](OC[C@H]2O[C@@H](Oc3cc(O)cc(/C=C\c4ccc(O)cc4)c3)[C@H](O)[C@@H](O)[C@@H]2O)[C@H](O)[C@H](O)[C@H]1O | 0 | 15 |
| OC[C@H]1O[C@@H](Oc2cc(O)cc(/C=C/c3ccc(O)cc3)c2)[C@H](O)[C@@H](O)[C@@H]1O | 29 | 100 |
| OC[C@H]1O[C@@H](O[C@H]2[C@H](Oc3cc(O)cc(/C=C/c4ccc(O)cc4)c3)OC[C@@H](O)[C@@H]2O)[C@H](O)[C@@H](O)[C@@H]1O | 5 | 29 |
